Experimental data reported in ChEMBL document CHEMBL1921743, “Design, synthesis, biophysical and biological studies of trisubstituted naphthalimides as G-quadruplex ligands” (Bioorg Med Chem, 2011).
Activity calls are given as the source filed them. The rule behind the calls is not given here.

How the values were obtained:
[1] = tested on: Nucleic Acid; assay: Binding affinity to human telomeric AGGG(TTAGGG)3 quadruplex assessed as fluorescence quenching at 10 uM after 3 mins by fluorescence titration method; type: nucleic-acid assay
Summary of the method: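 Ligand held at 10 µM (final 2% DMSO) in K-phosphate/70 mM KCl buffer, pH 7.0, 25 °C, titrated with 100–160 µM annealed quadruplex in 5–10 µL additions, ≥3 min equilibration each. Emission recorded 400–600 nm. Fraction free ligand from the change in emission maximum, plotted against quadruplex concentration and fitted for Kb and n; ≥3 experiments.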

[2] = tested on: M14; assay: Cytotoxicity against human M14 cells after 5 days by MTT assay; type: functional, cell-based; details: for IC50: M14, 120 h
Summary of the method: (§1)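 Cells kept in RPMI-1640 with 10% FCS, 2 mM glutamine and gentamycin, 37 °C, 5% CO2. Seeded at 1000–3000/well, attached 24 h, then given 0.1–100 µM drug for 5 days; 0.2% DMSO controls. MTT added for 4 h, formazan dissolved in acidified isopropanol, A570 read. Eight replicates per point. IC50 read graphically from growth curves; mean ± SD of three experiments.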

[3] = tested on: Nucleic Acid; assay: Binding affinity to human telomeric AGGG(TTAGGG)3 quadruplex after 4 secs by circular dichroism spectroscopy analysis; type: nucleic-acid assay
[4] = tested on: Nucleic Acid; assay: Binding affinity to satellite DNA by UV titration method method; type: nucleic-acid assay
[5] = biological target: Telomerase reverse transcriptase (Homo sapiens) (UniProt O14746); assay: Inhibition of telomerase in human A549 cells at 5 uM after 72 hrs by ELISA based TRAP assay; type: cell-based
Telomerase reverse transcriptase (Homo sapiens), sequence (O14746 whole entry): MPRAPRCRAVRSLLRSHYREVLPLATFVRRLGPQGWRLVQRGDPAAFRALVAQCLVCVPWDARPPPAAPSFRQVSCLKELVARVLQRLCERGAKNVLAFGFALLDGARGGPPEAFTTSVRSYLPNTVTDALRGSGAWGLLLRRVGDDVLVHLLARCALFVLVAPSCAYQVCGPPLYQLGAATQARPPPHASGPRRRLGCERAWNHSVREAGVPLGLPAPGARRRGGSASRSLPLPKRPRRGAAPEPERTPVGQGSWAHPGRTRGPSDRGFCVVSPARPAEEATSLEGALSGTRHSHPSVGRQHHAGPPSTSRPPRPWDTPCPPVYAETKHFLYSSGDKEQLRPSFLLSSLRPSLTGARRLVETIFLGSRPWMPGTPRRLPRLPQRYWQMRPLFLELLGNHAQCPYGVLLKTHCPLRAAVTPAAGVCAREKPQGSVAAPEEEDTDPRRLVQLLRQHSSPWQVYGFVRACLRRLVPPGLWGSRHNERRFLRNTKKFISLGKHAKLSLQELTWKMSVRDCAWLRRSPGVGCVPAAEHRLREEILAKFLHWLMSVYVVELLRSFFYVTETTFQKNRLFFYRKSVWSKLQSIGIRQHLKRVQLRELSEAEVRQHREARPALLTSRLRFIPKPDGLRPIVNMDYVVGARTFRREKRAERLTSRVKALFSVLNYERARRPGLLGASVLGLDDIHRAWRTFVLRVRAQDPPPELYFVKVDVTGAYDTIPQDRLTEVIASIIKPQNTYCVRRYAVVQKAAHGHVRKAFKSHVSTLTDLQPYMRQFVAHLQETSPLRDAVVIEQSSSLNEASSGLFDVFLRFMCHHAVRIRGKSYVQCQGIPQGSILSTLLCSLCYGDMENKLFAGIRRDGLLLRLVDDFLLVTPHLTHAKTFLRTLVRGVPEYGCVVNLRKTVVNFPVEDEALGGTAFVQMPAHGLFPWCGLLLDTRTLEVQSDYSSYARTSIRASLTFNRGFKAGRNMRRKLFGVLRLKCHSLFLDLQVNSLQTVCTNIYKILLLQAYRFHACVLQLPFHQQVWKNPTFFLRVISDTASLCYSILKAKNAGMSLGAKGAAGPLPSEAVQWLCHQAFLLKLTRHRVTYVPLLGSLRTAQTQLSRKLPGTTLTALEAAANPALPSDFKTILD
Summary of the method: (§2)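 A549 cells exposed to compound at several concentrations for 72 h. Extracts (1–3 × 10^5 cell equivalents) run in a TRAP PCR-ELISA: P1-TS extension 20 min at 25 °C, then 30 PCR cycles, with an internal standard. Telomerase activity comes from elongation products; Taq activity from internal-standard amplification. Heat-inactivated extract serves as negative control. Triplicates, mean ± SEM, paired t-test.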

[6] = biological target: DNA polymerase I, thermostable (Thermus aquaticus) (UniProt P19821); assay: Inhibition of Thermus aquaticus taq polymerase at 0.1 to 50 uM after 72 hrs by ELISA based TRAP assay; summary of the method: as §2
DNA polymerase I, thermostable (Thermus aquaticus), sequence (P19821 whole entry): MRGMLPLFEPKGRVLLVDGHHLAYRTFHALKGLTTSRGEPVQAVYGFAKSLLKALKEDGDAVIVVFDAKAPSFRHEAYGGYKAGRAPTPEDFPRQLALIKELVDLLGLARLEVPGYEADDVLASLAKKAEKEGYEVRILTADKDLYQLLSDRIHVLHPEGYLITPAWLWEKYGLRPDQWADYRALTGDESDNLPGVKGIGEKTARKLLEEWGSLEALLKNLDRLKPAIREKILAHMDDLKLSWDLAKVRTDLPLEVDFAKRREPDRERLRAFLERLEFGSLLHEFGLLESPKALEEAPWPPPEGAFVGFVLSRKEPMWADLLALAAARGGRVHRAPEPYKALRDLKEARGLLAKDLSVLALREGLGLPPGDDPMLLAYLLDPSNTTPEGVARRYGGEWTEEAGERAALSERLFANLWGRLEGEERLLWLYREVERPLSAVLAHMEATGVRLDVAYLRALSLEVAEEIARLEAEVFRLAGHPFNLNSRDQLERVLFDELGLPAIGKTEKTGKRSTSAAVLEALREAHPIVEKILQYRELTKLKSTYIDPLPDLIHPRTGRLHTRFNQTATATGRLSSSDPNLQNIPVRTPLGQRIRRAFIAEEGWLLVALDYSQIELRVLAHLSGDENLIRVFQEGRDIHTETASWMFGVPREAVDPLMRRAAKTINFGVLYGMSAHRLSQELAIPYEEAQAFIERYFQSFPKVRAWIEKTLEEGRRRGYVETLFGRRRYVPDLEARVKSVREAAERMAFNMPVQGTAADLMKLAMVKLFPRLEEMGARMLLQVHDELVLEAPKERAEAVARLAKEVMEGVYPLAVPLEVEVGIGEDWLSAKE

[7] = tested on: A549; assay: Cytotoxicity against human A549 cells after 5 days by MTT assay; type: functional, cell-based; details: for IC50: A549, 120 h; summary of the method: as §1
[8] = tested on: Nucleic Acid; assay: Binding affinity to human telomeric AGGG(TTAGGG)3 quadruplex in first binding event at 480 to 640 uM every 300 to 400 secs at pH 7 by isothermal titration calorimetry analysis; type: nucleic-acid assay
Summary of the method: (§3)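 Isothermal titration calorimetry at 25 °C, pH 7.0 (20 mM K phosphate, 70 mM KCl, 0.1 mM EDTA). Quadruplex annealed 90 °C for 5 min, slow-cooled, held 24 h at 4 °C, used at 30–40 µM. Ligand 480–640 µM, 5–10 µL injections every 300/400 s, 25–50 injections. First injection discarded; dilution heat subtracted; multiple-sites fit gives Kb for each sequential event.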

[9] = biological target: Telomerase reverse transcriptase (Homo sapiens) (UniProt O14746); assay: Inhibition of telomerase in human A549 cells after 72 hrs by ELISA based TRAP assay; type: cell-based; summary of the method: as §2
[10] = tested on: NIH3T3; assay: Cytotoxicity against mouse NIH/3T3 cells assessed as growth inhibition at 0.1 to 100 uM after 5 days by MTT assay; type: cell-based; details: nih3t3, 120 h
Summary of the method: (§4)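 Mouse embryo fibroblasts grown with bovine calf serum in place of fetal serum. Plated at 1000–3000/well, attached 24 h, then exposed to 0.1–100 µM drug at 37 °C for 5 days alongside 0.2% DMSO controls. MTT for 4 h, acidified isopropanol, A570 read. Eight replicates per point; IC50 taken graphically, mean ± SD of three experiments.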

[11] = tested on: Nucleic Acid; assay: Binding affinity to human telomeric AGGG(TTAGGG)3 quadruplex assessed as melting temperature at 1:1 compound to DNA ratio at pH 7 by UV-visible spectrophotometer analysis; type: nucleic-acid assay
Summary of the method: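 UV melting of 25 µM annealed quadruplex alone or with ligand at 1:1 or 2:1 ligand/DNA, pH 7.0 K-phosphate/KCl buffer. Absorbance at 295 nm, 20–85 °C, heating at 0.5 °C/min, 1 mm path. Tm taken as mean ± SD of at least three runs.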

[12] = tested on: Nucleic Acid; assay: Binding affinity to human telomeric AGGG(TTAGGG)3 quadruplex in second binding event at 480 to 640 uM every 300 to 400 secs at pH 7 by isothermal titration calorimetry method; type: nucleic-acid assay; summary of the method: as §3
[13] = tested on: Nucleic Acid; assay: Binding affinity to duplex DNA d(CGCGAATTCGCG)2 duplex at pH 7 by isothermal titration calorimetry method; type: nucleic-acid assay
Summary of the method: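 ITC at 298 K. Ligand dissolved in the DNA buffer (20 mM potassium phosphate, 70 mM KCl, 0.1 mM EDTA, pH 7.0). 480–640 µM ligand injected in 5–10 µL aliquots into 30–40 µM annealed duplex every 300 or 400 s, 25–50 injections, stirring 150 rpm. Heats corrected for ligand dilution; isotherms fitted for Kb, ΔH and n.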

[14] = tested on: NIH3T3; assay: Cytotoxicity against mouse NIH/3T3 cells after 5 days by MTT assay; type: cell-based; details: NIH3T3, 120 h; summary of the method: as §4
[15] = biological target: DNA polymerase I, thermostable (Thermus aquaticus) (UniProt P19821); assay: Inhibition of Thermus aquaticus taq polymerase at 10 to 100 uM after 72 hrs by ELISA based TRAP assay; summary of the method: as §2
[16] = biological target: DNA polymerase I, thermostable (Thermus aquaticus) (UniProt P19821); assay: Inhibition of Thermus aquaticus taq polymerase at 0.5 to 100 uM after 72 hrs by ELISA based TRAP assay; summary of the method: as §2
[17] = biological target: Telomerase reverse transcriptase (Homo sapiens) (UniProt O14746); assay: Inhibition of telomerase in human A549 cells at 0.05 to 100 uM after 72 hrs by ELISA based TRAP assay; type: cell-based; summary of the method: as §2

Row | SMILES | Kb [1] [×10⁵ /M] | growth inhibition (GI) [2] | IC50 [2] [µM] | Activity [3] | growth inhibition (GI) [7] | IC50 [7] [µM] | Kb [8] | inhibition [9] | Tm [11] [°C] | also measured
1 | CN(C)CCN1C(=O)c2cc(NC(=O)CCN3CCCC3)cc3cc(NC(=O)CCN4CCCC4)cc(c23)C1=O | 6 | – | – | – | – | – | – | – | – | –
2 | O=C(CCN1CCCC1)Nc1cc2c3c(cc(NC(=O)CCN4CCCC4)cc3c1)C(=O)N(CCN1CCCCC1)C2=O | 9 | – | – | – | – | – | – | – | – | –
3 | O=C(CCN1CCCC1)Nc1cc2c3c(cc(NC(=O)CCN4CCCC4)cc3c1)C(=O)N(CCCN1CCCC1)C2=O | 30 | Dose-dependent effect | 1.5 | Active | Dose-dependent effect | 5.2 | 2 ×10⁷ /M | Dose-dependent effect | 60 | Activity [4]: inactive; inhibition [5]: 50%; inhibition [6]: inactive; Activity [10]: Non-toxic; Kb [12]: 5 ×10⁵ /M; Kb [13]: 5 ×10⁵ /M
4 | O=C(CCN1CCCC1)Nc1cc2c3c(cc(NC(=O)CCN4CCCC4)cc3c1)C(=O)N(CCN1CCN(C(=O)CCN3CCCC3)CC1)C2=O | 7 | – | – | – | – | – | – | – | – | –
5 | O=C(CCN1CCCC1)Nc1cc2c3c(cc(NC(=O)CCN4CCCC4)cc3c1)C(=O)N(CCCN1CCN(C(=O)CCN3CCCC3)CC1)C2=O | 9 | – | – | – | – | – | – | – | – | –
6 | O=C(CCN1CCCC1)Nc1cc2c3c(cc(NC(=O)CCN4CCCC4)cc3c1)C(=O)N(CCN1CCCC1)C2=O | 12 | – | – | – | – | – | – | – | – | –
7 | O=C(CCN1CCCC1)Nc1cc2c3c(cc(NC(=O)CCN4CCCC4)cc3c1)C(=O)N(CCCN1CCCCC1)C2=O | 24 | Dose-dependent effect | 8 | Active | Dose-dependent effect | 9.9 | 5 ×10⁷ /M | Dose-dependent effect | 60 | IC50 [14]: 43.3 µM; Activity [4]: inactive; inhibition [5]: 26%; Kb [12]: 6 ×10⁵ /M; inhibition [15]: Active
8 | O=C(CCN1CCCC1)Nc1cc2c3c(cc(NC(=O)CCN4CCCC4)cc3c1)C(=O)N(CCCN1CCOCC1)C2=O | 10 | Dose-dependent effect | 34.7 | Active | Dose-dependent effect | 40.3 | 4 ×10⁵ /M | Dose-dependent effect | 60 | IC50 [14]: 4.6 µM; inhibition [16]: Active; inhibition [17]: Active
